Compounds with a hit are over-represented: about 4.1% of the library has one in this group of screens.
KCNK9 block: inhibitors of human KCNK9 two-pore domain potassium channel; Q9NPC2; HEK293 KCNK9, FluxOR thallium flux fluorescence; stronger effect = lower value; B-score at 10 µM; 1.2% of 310,000 active; AID 488922;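 active means ratio B-score over 3 SD below the library mean, with starting fluorescence within 5 SD of its mean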;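 further: negative B-score means less thallium flux so channel inhibition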
KCNQ1 act: potentiates or activates the human KCNQ1 potassium channel; 0.35% of 310,000 active; CHO-K1 KCNQ1, thallium flux FluxOR fluorescence; stronger effect = higher value; B-score at 10 µM;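 active means fluorescence ratio B-score, a plate-corrected score, at least three library SD, with initial intensity B-score within 5 SD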
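Assay system: CHO-K1 cells stably expressing KCNQ1. Medium: assay buffer for compound exposure, DMSO matched across wells. Timing: 37 °C overnight plating, 90-min dark dye load, 20-min compound pretreatment. Signal: kinetic FluxOR fluorescence, 10 s baseline plus 110 s post-stimulus.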
hERG rescue: hERG (human) protection from proarrhythmic block. Q12809. CHO-hERG, FluxOR thallium flux, dofetilide IC70 present. activation (rescue from dofetilide block), less the hit threshold, % at 10 µM. 0.51% of 310,000 active;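 active means activation above the mean of controls blocked by dofetilide plus 5 SD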;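 further: thallium influx through hERG after potassium depolarization seen as dye fluorescence rise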
Target sequence (Q12809 whole entry, looked up): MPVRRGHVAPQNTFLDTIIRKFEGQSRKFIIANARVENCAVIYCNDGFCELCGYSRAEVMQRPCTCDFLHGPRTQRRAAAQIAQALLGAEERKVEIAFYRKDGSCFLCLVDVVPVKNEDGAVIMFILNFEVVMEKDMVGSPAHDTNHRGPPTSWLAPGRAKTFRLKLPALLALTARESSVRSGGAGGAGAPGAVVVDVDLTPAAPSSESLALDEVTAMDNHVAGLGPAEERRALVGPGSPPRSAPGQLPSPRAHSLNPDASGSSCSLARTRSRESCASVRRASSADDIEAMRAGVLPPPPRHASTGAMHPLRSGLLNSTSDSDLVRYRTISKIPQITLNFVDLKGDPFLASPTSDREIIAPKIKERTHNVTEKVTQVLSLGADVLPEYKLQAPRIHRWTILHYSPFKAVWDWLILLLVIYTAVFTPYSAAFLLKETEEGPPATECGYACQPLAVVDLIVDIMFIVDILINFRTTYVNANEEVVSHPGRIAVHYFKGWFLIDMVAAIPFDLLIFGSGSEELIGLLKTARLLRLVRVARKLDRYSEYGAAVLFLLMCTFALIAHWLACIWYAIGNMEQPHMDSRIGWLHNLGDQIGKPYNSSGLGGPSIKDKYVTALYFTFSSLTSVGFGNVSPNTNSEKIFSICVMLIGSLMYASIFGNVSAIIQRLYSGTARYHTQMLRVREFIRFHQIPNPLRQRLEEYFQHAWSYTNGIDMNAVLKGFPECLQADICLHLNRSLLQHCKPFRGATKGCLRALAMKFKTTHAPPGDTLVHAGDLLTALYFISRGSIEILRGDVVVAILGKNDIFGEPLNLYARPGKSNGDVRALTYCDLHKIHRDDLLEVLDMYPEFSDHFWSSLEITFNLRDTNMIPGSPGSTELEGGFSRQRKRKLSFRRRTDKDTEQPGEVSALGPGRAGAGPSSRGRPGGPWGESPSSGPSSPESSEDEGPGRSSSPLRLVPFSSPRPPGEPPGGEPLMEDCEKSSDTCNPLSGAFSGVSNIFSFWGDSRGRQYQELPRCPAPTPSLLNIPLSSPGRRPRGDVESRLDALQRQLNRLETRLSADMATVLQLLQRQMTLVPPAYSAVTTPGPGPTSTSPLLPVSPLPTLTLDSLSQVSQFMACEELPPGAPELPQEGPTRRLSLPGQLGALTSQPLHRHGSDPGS
KCNK3 block: human KCNK3 channel inhibition, primary screen | O14649 | CHO-KCNK3 thallium flux, FluxOR fluorescence; stronger effect = lower value | B-score at 10 µM | 0.84% of 340,000 active;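 active means B-score under library mean minus 4 SD, starting fluorescence ratio at most library mean plus 5 SD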;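 further: more negative B-score means stronger inhibition of thallium flux through KCNK3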
Cl transport mod: modulates chloride dependent transport by human KCC2; Q9H2X9; KCC2 cells, thallium flux FluoZin-2 fluorescence; B-score of Tl+ flux slope (higher = more flux/activation; lower = inhibition) at 10 µM; 2.2% of 190,000 active; AID 1456;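 active means thallium flux slope and its plate-corrected score both differing from the plate sample mean at a set confidence after two filtering rounds, in either direction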;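 further: slope of fluorescence scaled to starting intensity during 10 to 20 s after thallium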
KCNQ1 block: inhibitors of human KCNQ1 potassium channel; P51787; CHO-K1 KCNQ1, FluxOR thallium flux fluorescence; stronger effect = higher value; B-score at 10 µM; 1.3% of 310,000 active; AID 2642;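 active means compounds whose thallium flux B-score, printed positive for inhibition, exceeds three library SD while starting fluorescence stays within three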;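 further: channel opened by potassium depolarization with thallium stimulus after 20 min compound exposure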
KCC2 secondary: KCC2 (human) modulation, secondary assay; 15% of 3,700 active; AID 1713; normalised thallium flux (F/F0 slope) at 10 µM; HEK293-KCC2, thallium flux, FluoZin2 fluorescence; stronger effect = higher value; shares compounds with Cl transport mod;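 active means thallium flux slope above the same plate's solvent-only control mean plus 3 SD; inconclusive means the two replicate wells disagree; inactive means no significant difference from solvent-only control wells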
KCC2 bumet counter: thallium flux persisting under bumetanide in KCC2 cells, counter-screen secondary assay | shares compounds with Cl transport mod | HEK293-KCC2 + bumetanide/ouabain, thallium flux FluoZin2; stronger effect = higher value | 49% of 3,700 active | normalized thallium flux at 10 µM;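 active means thallium entry rate above the same plate's blocked-transporter control wells by more than 3 SD; inconclusive means the two repeat wells disagree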;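 further: raw slope of fluorescence over initial fluorescence between 10 and 20 s after thallium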
KCC2 sec2: KCC2 (human) modulation, second secondary assay. shares compounds with Cl transport mod. HEK293-KCC2, thallium flux FluoZin2 fluorescence; actives lie on both sides; F/F0 rise rate, 10–20 s post-thallium. normalized thallium flux at 10 µM. 23% of 3,700 active;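 active means thallium flux slope more than 3 SD above or below the plate's solvent-only control mean, mostly below; inconclusive means the two repeat wells disagreed; inactive means no significant shift from solvent-only controls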;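 further: raw slope with 0.1% DMSO as baseline and bumetanide as block control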
HEK293 Tl flux: parental HEK flux effect, counter-screen; HEK293 parental cells, thallium flux FluoZin2, ouabain; baseline-ratio fluorescence slope, 10–20 s after thallium; shares compounds with Cl transport mod; 46% of 3,700 active; AID 1716; thallium flux rate (normalised fluorescence) at 10 µM;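 active means thallium flux rate significantly above the same plate's solvent-only control wells, beyond their mean plus 3 SD; inconclusive means the two replicate wells gave conflicting results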
KCC2 retest ouab: KCC2 (human) modulation, ouabain retest. shares compounds with Cl transport mod. HEK293-KCC2, thallium flux FluoZin2 fluorescence; bidirectional: low = inhibitor, high = activator. raw Tl+ flux slope (below DMSO = inhibition, above = activation) at 10 µM. 48% of 3,700 active. AID 1717;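 active means thallium flux slope beyond 3 SD from same-plate DMSO control mean in most replicates, usually higher, sometimes lower; inconclusive means repeat tests gave conflicting results; inactive means no significant difference from controls in most replicates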;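 further: slope of initial-normalized fluorescence between seconds 10 and 20 after thallium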
HEK counter2: counter-screen for KCC2 modulators: effect in parental HEK293 cells | thallium flux FluoZin-2 fluorescence slope | thallium flux slope at 10 µM | AID 1718 | 33% of 3,700 active | shares compounds with Cl transport mod;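 active means thallium flux slope above the same plate's solvent-control mean plus 3 SD in both duplicate wells; inconclusive means duplicate wells that disagreed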;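 further: run without ouabain in cells lacking the KCC2 cotransporter; slope of fluorescence scaled to its starting value between 10 and 20 s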
* = called active by the depositor.

For COc1cc(OC)c(C2=NOC(C(=O)N3CCc4ccccc4C3)C2)cc1Cl (stereo not drawn) the results were KCNK9 block inactive, KCNQ1 act inactive, hERG rescue -13, KCNK3 block inactive, Cl transport mod -3.2*, KCNQ1 block inactive, KCC2 secondary 0.0057, KCC2 bumet counter 0.0039, KCC2 sec2 0.024*, HEK293 Tl flux 0.0074, KCC2 retest ouab inconclusive and HEK counter2 0.0092.
O=C(NC(=S)NCCC1=CCCCC1)c1ccco1 was read as KCNK9 block inactive, KCNQ1 act 27*, hERG rescue 30*, KCNK3 block inactive, Cl transport mod 79*, KCNQ1 block inactive, KCC2 secondary 0.034*, KCC2 bumet counter 0.16*, KCC2 sec2 0.046*, HEK293 Tl flux inconclusive, KCC2 retest ouab 0.11* and HEK counter2 0.037*.
For NC(=O)CS(=O)(=O)c1nc2ccccc2n1Cc1ccccn1 the results were KCNK9 block inactive, KCNQ1 act inactive, hERG rescue -5, KCNK3 block inactive, Cl transport mod 0.37 and KCNQ1 block inactive.
Cc1ccc(C2=NNC(c3cccc(F)c3)S2)cc1 (stereo not drawn) was read as KCNK9 block inactive, KCNQ1 act inactive, hERG rescue -11, KCNK3 block inactive, Cl transport mod 10*, KCNQ1 block inactive, KCC2 secondary 0.0062, KCC2 bumet counter inconclusive, KCC2 sec2 0.03, HEK293 Tl flux 0.0085, KCC2 retest ouab 0.02 and HEK counter2 inconclusive.
Cc1cccc(C)c1OCC(=O)Nc1cccc(NC(=O)c2ccco2)c1 was read as KCNK9 block inactive, KCNQ1 act inactive, hERG rescue -25, KCNK3 block inactive, Cl transport mod -0.37 and KCNQ1 block inactive.
For O=C(Nc1ccc(Cl)cn1)C1CCCN1S(=O)(=O)c1ccc(Cl)cc1 (stereo not drawn) the results were KCNK9 block inactive, KCNQ1 act inactive, hERG rescue 2, KCNK3 block inactive, KCNQ1 block inactive, KCC2 secondary 0.0082, KCC2 bumet counter 0.007, KCC2 sec2 0.033, HEK293 Tl flux inconclusive, KCC2 retest ouab 0.024 and HEK counter2 0.0099.
Cc1ccc(Cn2c(SC(C)C(N)=O)nc3ccccc3c2=O)cc1 (stereo not drawn) was read as KCNK9 block inactive, KCNQ1 act inactive, hERG rescue -3, KCNK3 block inactive, Cl transport mod 8.6*, KCNQ1 block inactive, KCC2 secondary 0.0061, KCC2 bumet counter 0.022*, KCC2 sec2 0.036, HEK293 Tl flux 0.015*, KCC2 retest ouab 0.03* and HEK counter2 0.018*.
For CCOc1ccc2ccccc2c1/C=N/NC(=O)CNC(=O)C(c1ccccc1)c1ccccc1 the results were KCNK9 block inactive, KCNQ1 act inactive, hERG rescue -4, KCNK3 block inactive, Cl transport mod -1.2 and KCNQ1 block inactive.
Screening Cc1ccc(-n2[nH]c3c4c(ccc3c2=O)C(=O)c2ccccc2C4=O)cc1 returned KCNK9 block inactive, KCNQ1 act inactive, hERG rescue -1, KCNK3 block inactive, Cl transport mod 0.17 and KCNQ1 block inactive.
`CNC(=O)CSc1nnc(-c2ccc(S(=O)(=O)N3CCCC3)cc2)n1-c1cccc(C)c1C` gave KCNK9 block inactive, KCNQ1 act inactive, hERG rescue -5, KCNK3 block inactive, Cl transport mod -0.1 and KCNQ1 block inactive.
For Cc1c(NC(=O)Nc2cccs2)cccc1[N+](=O)[O-] the results were KCNK9 block inactive, KCNQ1 act inactive, hERG rescue -25, KCNK3 block inactive, Cl transport mod 0.29 and KCNQ1 block inactive.
COc1cccc(NC(=O)COC(=O)c2nc3nccc(C)n3n2)c1 was read as KCNK9 block inactive, KCNQ1 act inactive, hERG rescue -11, KCNK3 block inactive, Cl transport mod -5.4*, KCNQ1 block inactive, KCC2 secondary 0.0077, KCC2 bumet counter 0.0042, KCC2 sec2 0.03, HEK293 Tl flux inconclusive, KCC2 retest ouab 0.018 and HEK counter2 0.011.
Screening COC(=O)[C@H](Cc1ccccc1)NC(=O)Nc1ccc(C)cc1 returned KCNK9 block inactive, KCNQ1 act inactive, hERG rescue -4, KCNK3 block inactive and KCNQ1 block inactive.
Screening Cc1nc(-c2nc(-c3c(C(=O)NNC(=O)c4ccc(Cl)cc4)noc3C)cs2)cs1 returned KCNK9 block inactive, KCNQ1 act 17*, hERG rescue 3, KCNK3 block inactive, Cl transport mod 103*, KCNQ1 block inactive, KCC2 secondary 0.043*, KCC2 bumet counter 0.15*, KCC2 sec2 0.042, HEK293 Tl flux inconclusive, KCC2 retest ouab 0.092* and HEK counter2 0.021*.
For Cc1nn(-c2ccccc2)c(C)c1/C=N/n1c(-c2ccccc2Br)n[nH]c1=S the results were KCNK9 block inactive, KCNQ1 act inactive, hERG rescue -4, KCNK3 block inactive, Cl transport mod 10*, KCNQ1 block inactive, KCC2 secondary 0.0064, KCC2 bumet counter 0.042*, KCC2 sec2 0.031, HEK293 Tl flux 0.011*, KCC2 retest ouab inconclusive and HEK counter2 inconclusive.
CC(=O)/C(N=Nc1cccc(C(F)(F)F)c1)=C(\C)O was read as KCNK9 block inactive, KCNQ1 act inactive, hERG rescue -4, KCNK3 block inactive, Cl transport mod 0.038 and KCNQ1 block inactive.
For CCN1C(=S)N[C@@H](c2ccccc2)C(C(=O)OC)=C1C the results were KCNK9 block inactive, KCNQ1 act inactive, hERG rescue -8, KCNK3 block inactive and KCNQ1 block inactive.

High-throughput results (PubChem BioAssay)
